Data taken from ChEMBL document CHEMBL1152395, “Scuteflorins A and B, dihydropyranocoumarins from Scutellaria lateriflora” (J Nat Prod, 2009).
Activity calls are given as the source filed them. The rule behind the calls is not given here.

Experiments:
Vero = assay: Cytotoxicity against african green monkey Vero cells upto 50 uM by neutral red assay; type: cell-based; conditions: chlorocebus sabaeus
Summary of the method: (§1)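 Neutral red uptake assay. Purified compounds were tested up to 50 μM and the methanol extract up to 50 μg/mL. The panel was normal Vero monkey kidney fibroblasts and LLC-PK11 pig kidney epithelial cells, plus solid tumour lines HepG2, SK-MEL, KB, BT-549 and SK-OV-3.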

[1] = Cytotoxicity against pig LLC-PK11 cells upto 50 uM by neutral red assay; type: cell-based, Sus scrofa; summary of the method: as §1
SW1353 [2] = assay: Cytotoxicity against human SW1353 cells by neutral red assay; type: cell-based
[3] = biological target: Transcription factor Sp1 (Homo sapiens) (UniProt P08047); assay: Inhibition of SP1-dependent luciferase expression
Summary of the method: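 Counter-screen in SW1353 cells for inhibition of luciferase expression from a control plasmid driven by Sp-1. It runs alongside the PMA-induced NF-κB transcription assay to exclude nonspecific or cytotoxic effects.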

HepG2 = assay: Cytotoxicity against human HepG2 cells upto 50 uM by neutral red assay; type: functional, cell-based; summary of the method: as §1
SK-MEL = assay: Cytotoxicity against human SK-MEL cells upto 50 uM by neutral red assay; type: functional, cell-based; summary of the method: as §1
KB = assay: Cytotoxicity against human KB cells upto 50 uM by neutral red assay; type: functional, cell-based; summary of the method: as §1
BT-549 = assay: Cytotoxicity against human BT549 cells upto 50 uM by neutral red assay; type: functional, cell-based; summary of the method: as §1
SK-OV-3 = assay: Cytotoxicity against human SKOV3 cells upto 50 uM by neutral red assay; type: functional, cell-based; summary of the method: as §1
HL-60 [4] = assay: Antioxidant activity in human HL60 cells assessed as inhibition of relative oxygen species generation by DCFH-DA method; type: functional, cell-based
Summary of the method: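 Intracellular reactive oxygen species generation was measured in myelomonocytic HL-60 cells by the DCFH-DA method. IC50 values were derived, and vitamin C served as positive control. Cytotoxicity in HL-60 cells was checked up to 62.5 μM within this assay.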

SW1353 [5] = assay: Antiinflammatory activity in PMA-stimulated human SW1353 cells assessed as inhibition of NF-kappaB activation; type: functional, cell-based
Summary of the method: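 SW1353 cells were stimulated with PMA, and inhibition of NF-κB-mediated transcription was scored as IC50. Parthenolide was the positive control. Specificity was checked against a Sp-1-dependent luciferase control plasmid.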

HL-60 [6] = assay: Cytotoxicity against human HL60 cells by neutral red assay; type: cell-based

Transcription factor Sp1 (Homo sapiens), sequence (P08047 whole entry): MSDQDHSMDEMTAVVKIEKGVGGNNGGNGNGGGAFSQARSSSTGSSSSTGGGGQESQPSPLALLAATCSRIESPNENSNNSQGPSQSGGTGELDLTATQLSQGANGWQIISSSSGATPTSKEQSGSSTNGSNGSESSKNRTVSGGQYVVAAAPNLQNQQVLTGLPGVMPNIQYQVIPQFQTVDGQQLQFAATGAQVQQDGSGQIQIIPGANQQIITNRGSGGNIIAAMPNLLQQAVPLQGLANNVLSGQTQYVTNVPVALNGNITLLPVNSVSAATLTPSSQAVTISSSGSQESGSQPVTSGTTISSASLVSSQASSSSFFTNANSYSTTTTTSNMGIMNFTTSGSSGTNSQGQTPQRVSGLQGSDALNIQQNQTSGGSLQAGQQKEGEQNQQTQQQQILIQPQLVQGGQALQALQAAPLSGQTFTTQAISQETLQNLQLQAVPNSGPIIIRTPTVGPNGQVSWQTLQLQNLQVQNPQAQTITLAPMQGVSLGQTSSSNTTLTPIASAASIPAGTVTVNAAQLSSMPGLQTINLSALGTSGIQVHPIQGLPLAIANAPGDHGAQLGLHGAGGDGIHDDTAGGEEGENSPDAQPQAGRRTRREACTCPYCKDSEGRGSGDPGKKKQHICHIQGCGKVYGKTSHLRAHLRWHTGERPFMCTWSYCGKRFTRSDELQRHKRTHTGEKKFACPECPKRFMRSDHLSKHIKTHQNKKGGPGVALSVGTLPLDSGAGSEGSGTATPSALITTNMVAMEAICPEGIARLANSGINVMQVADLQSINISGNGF

## CC[C@H](CC[C@@H](C)[C@H]1CC[C@H]2[C@@H]3CC=C4C[C@@H](O[C@@H]5O[C@H](CO)[C@@H](O)[C@H](O)[C@H]5O)CC[C@]4(C)[C@H]3CC[C@]12C)C(C)C [SITOGLUSIDE]
Vero
  Activity: Non-toxic
[1]
  Activity: Non-toxic
SW1353 [2]
  Activity: Non-toxic
[3]
  Activity: inactive
HepG2
  Activity: inactive
SK-MEL
  Activity: inactive
KB
  Activity: inactive
BT-549
  Activity: inactive
SK-OV-3
  Activity: inactive

## C[C@@H]1CC[C@]2(C(=O)O)CC[C@]3(C)C(=CC[C@@H]4[C@@]5(C)CC[C@H](O)C(C)(C)[C@@H]5CC[C@]43C)[C@@H]2[C@]1(C)O [POMOLIC ACID]
Vero
  Activity: Non-toxic
[1]
  Activity: Non-toxic
SW1353 [2]
  Activity: Non-toxic
[3]
  Activity: inactive
HepG2
  Activity: inactive
SK-MEL
  Activity: inactive
KB
  Activity: inactive
BT-549
  Activity: inactive
SK-OV-3
  Activity: inactive

## O=C1O[C@H]([C@@H](O)CO)C(O)=C1O [ASCORBIC ACID]
HL-60 [4]; Homo sapiens, HL-60, read-out: IC50
  IC50: 0.01 µM

## C=C1C(=O)O[C@@H]2C3O[C@]3(C)CC/C=C(\C)CC[C@@H]12 (some centres not stated)
SW1353 [5]
  IC50: 4.1 µM

## CC(C)=CC(=O)O[C@H]1Cc2cc3ccc(=O)oc3cc2OC1(C)C [DECURSIN]
Vero
  Activity: Non-toxic
[1]
  Activity: Non-toxic
SW1353 [2]
  Activity: Non-toxic
[3]
  Activity: inactive
HepG2
  Activity: inactive
SK-MEL
  Activity: inactive
KB
  Activity: inactive
BT-549
  Activity: inactive
SK-OV-3
  Activity: inactive

## C/C=C(/C)C(=O)O[C@H]1C(=O)c2cc3ccc(=O)oc3cc2OC1(C)C [SCUTEFLORIN B]
Vero
  Activity: Non-toxic
[1]
  Activity: Non-toxic
SW1353 [2]
  Activity: Non-toxic
[3]
  Activity: inactive
HepG2
  Activity: inactive
SK-MEL
  Activity: inactive
KB
  Activity: inactive
BT-549
  Activity: inactive
SK-OV-3
  Activity: inactive

## CC(C)=CC(=O)O[C@H]1C(=O)c2cc3ccc(=O)oc3cc2OC1(C)C [SCUTEFLORIN A]
Vero
  Activity: Non-toxic
[1]
  Activity: Non-toxic
SW1353 [2]
  Activity: Non-toxic
[3]
  Activity: inactive
HepG2
  Activity: inactive
SK-MEL
  Activity: inactive
KB
  Activity: inactive
BT-549
  Activity: inactive
SK-OV-3
  Activity: inactive

## CC[C@H](CC[C@@H](C)[C@H]1CC[C@H]2[C@@H]3CC=C4C[C@@H](O)CC[C@]4(C)[C@H]3CC[C@]12C)C(C)C [BETA-SITOSTEROL]
Vero
  Activity: Non-toxic
[1]
  Activity: Non-toxic
SW1353 [2]
  Activity: Non-toxic
[3]
  Activity: inactive
HepG2
  Activity: inactive
SK-MEL
  Activity: inactive
KB
  Activity: inactive
BT-549
  Activity: inactive
SK-OV-3
  Activity: inactive

## C[C@H]1[C@H](C)CC[C@]2(C(=O)O)CC[C@]3(C)C(=CC[C@@H]4[C@@]5(C)CC[C@H](O)C(C)(C)[C@@H]5CC[C@]43C)[C@H]12 [URSOLIC ACID]
Vero
  Activity: Non-toxic
[1]
  Activity: Non-toxic
SW1353 [2]
  Activity: Non-toxic
[3]
  Activity: inactive
HepG2
  Activity: inactive
SK-MEL
  Activity: inactive
KB
  Activity: inactive
BT-549
  Activity: inactive
SK-OV-3
  Activity: inactive

## CCCCCCCCCCCCCCCC(=O)O [PALMITIC ACID]
Vero
  Activity: Non-toxic
[1]
  Activity: Non-toxic
SW1353 [2]
  Activity: Non-toxic
[3]
  Activity: inactive
HepG2
  Activity: inactive
SK-MEL
  Activity: inactive
KB
  Activity: inactive
BT-549
  Activity: inactive
SK-OV-3
  Activity: inactive

## COc1ccccc1-c1cc(=O)c2c(O)cc(O)c(OC)c2o1
Vero
  Activity: Non-toxic
[1]
  Activity: Non-toxic
SW1353 [2]
  Activity: Non-toxic
[3]
  Activity: inactive
HepG2
  Activity: inactive
SK-MEL
  Activity: inactive
KB
  Activity: inactive
BT-549
  Activity: inactive
SK-OV-3
  Activity: inactive

## CC1(C)CC[C@]2(C(=O)O)CC[C@]3(C)C(=CC[C@@H]4[C@@]5(C)CC[C@@H](O)[C@](C)(CO)[C@@H]5CC[C@]43C)[C@@H]2C1 [SCUTELLARIC ACID]
Vero
  Activity: Non-toxic
[1]
  Activity: Non-toxic
SW1353 [2]
  Activity: Non-toxic
[3]
  Activity: inactive
HepG2
  Activity: inactive
SK-MEL
  Activity: inactive
KB
  Activity: inactive
BT-549
  Activity: inactive
SK-OV-3
  Activity: inactive

## COc1c(O)cc2c(c1O)C(=O)C[C@@H](c1ccccc1)O2 [DIHYDROOROXYLIN A]
Vero
  Activity: Non-toxic
[1]
  Activity: Non-toxic
SW1353 [2]
  Activity: Non-toxic
[3]
  Activity: inactive
HepG2
  Activity: inactive
SK-MEL
  Activity: inactive
KB
  Activity: inactive
BT-549
  Activity: inactive
SK-OV-3
  Activity: inactive

## COc1c(O)cc2oc(-c3ccccc3)cc(=O)c2c1O [OROXYLIN A]
HL-60 [4]; hl-60
  IC50: Not Active
SW1353 [5]
  IC50: > 50 µM
Vero
  Activity: Non-toxic
[1]
  Activity: Non-toxic
SW1353 [2]
  Activity: Non-toxic
[3]
  Activity: inactive
HepG2
  Activity: inactive
SK-MEL
  Activity: inactive
KB
  Activity: inactive
BT-549
  Activity: inactive
SK-OV-3
  Activity: inactive

## COc1c(O)cc(O)c2c(=O)cc(-c3ccccc3)oc12 [WOGONIN]
SW1353 [5]
  IC50: 39 µM
Vero
  Activity: Non-toxic
[1]
  Activity: Non-toxic
HL-60 [6]
  Activity: Not Active
SW1353 [2]
  Activity: Non-toxic
[3]
  Activity: inactive
HepG2
  Activity: inactive
SK-MEL
  Activity: inactive
KB
  Activity: inactive
BT-549
  Activity: inactive
SK-OV-3
  Activity: inactive

## C=C(C)[C@@H]1CC[C@]2(C)CC[C@]3(C)[C@H](CC[C@@H]4[C@@]5(C)CC[C@H](O)C(C)(C)[C@@H]5CC[C@]43C)[C@@H]12 [LUPEOL]
Vero
  Activity: Non-toxic
[1]
  Activity: Non-toxic
SW1353 [2]
  Activity: Non-toxic
[3]
  Activity: inactive
HepG2
  Activity: inactive
SK-MEL
  Activity: inactive
KB
  Activity: inactive
BT-549
  Activity: inactive
SK-OV-3
  Activity: inactive

## O=c1cc(-c2ccccc2)oc2cc(O)cc(O)c12 [CHRYSIN]
HL-60 [4]; hl-60
  IC50: Not Active
SW1353 [5]
  IC50: 33 µM
Vero
  Activity: Non-toxic
[1]
  Activity: Non-toxic
SW1353 [2]
  Activity: Non-toxic
[3]
  Activity: inactive
HepG2
  Activity: inactive
SK-MEL
  Activity: inactive
KB
  Activity: inactive
BT-549
  Activity: inactive
SK-OV-3
  Activity: inactive

## O=C1C[C@@H](c2ccccc2)Oc2cc(O)cc(O)c21 [PINOCEMBRIN]
Vero
  Activity: Non-toxic
[1]
  Activity: Non-toxic
SW1353 [2]
  Activity: Non-toxic
[3]
  Activity: inactive
HepG2
  Activity: inactive
SK-MEL
  Activity: inactive
KB
  Activity: inactive
BT-549
  Activity: inactive
SK-OV-3
  Activity: inactive
